Screens (PubChem)
Shown is part of a subset that was picked to be rich in hits.
T cruzi intra: blocks T. cruzi growth inside host cells. 22,000 compounds, 4.9% hits. intracellular Trypanosoma cruzi in host cells, plate reader. AID 651903. activity score (inhibition), % at 5.01 µM; in the data active = activity score above about 55%;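 also: parasites and compound incubated about four days before reading; 0% = median of neutral control wells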
YB-1 expression: YB-1 expression inhibition | U2OS, qRT-PCR YB-1 vs CDIP delta delta Cp, 16 h; stronger effect = higher value; zero = DMSO, each unit about twofold | delta delta Cp (YB-1 minus CDIP) (concentration not given with the values) | 30,000 compounds, 0.37% hits;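 active = delta delta Cp rounded down to an integer at or above 3, about 3 SD of DMSO wells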;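 also: higher means less YB-1 transcript or more CDIP transcript relative to DMSO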
INS-1E ATP HTS: preserves ATP levels in cytokine-treated INS-1E cells. INS-1E cytokine-induced death, ATP luminescence, 48 h; normalised: neutral wells 0, positive control 100. protection from cytokine-induced ATP loss, % at 10 µM. 20,000 compounds, 0.1% hits. AID 488910;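 active = mean replicate protection from cytokine-induced ATP loss at least 50% and at least 75% of replicates each reaching 50%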
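assay system = INS-1E rat insulinoma cells | amount = 8000 cells per well | medium = phenol-red-free RPMI with 5% fetal bovine serum | doses = one compound concentration, pin transfer | timing = 48 h cytokine plus compound treatment, 10 min reagent incubation | also added = IL-1β, TNF-α and IFN-γ cytokine mix | signal = CellTiter-Glo luminescence measuring cellular ATP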
Numbers without * were called inactive; / = no result given.

SMILES	T cruzi intra	YB-1 expression	INS-1E ATP HTS
C[C@H]1CN([C@@H](C)CO)C(=O)c2cccc(NC(=O)C3CC3)c2O[C@@H]1CN(C)Cc1ccc(Oc2ccccc2)cc1	68*	0.0039	-27
CN1C2CCC1CC(NC(=O)Cc1ccccc1F)C2 (centres undefined)	/	0.17	/
C[C@H]1CN([C@@H](C)CO)C(=O)Cc2cc(NC(=O)Nc3ccc(C(F)(F)F)cc3)ccc2O[C@@H]1CN(C)CC1CC1	-30	-0.015	4
C[C@@H]1CCCCO[C@@H](CN(C)Cc2ccc3c(c2)OCO3)[C@@H](C)CN([C@H](C)CO)C(=O)c2cc(NC(=O)Nc3ccc(F)cc3)ccc2O1	43	0.36	7
CC(=O)Oc1ccc2ccc3ccc(OC(C)=O)c4ccc1c2c34	/	-0.52	/
O=c1c(Cc2ccc(Br)cc2)csc2ccccc12	/	-0.084	/
Cc1noc(C)c1S(=O)(=O)Nc1ccc2c(c1)CC(=O)N([C@H](C)CO)C[C@@H](C)[C@@H](CN(C)Cc1ccc(Cl)c(Cl)c1)O2	61*	0.19	-28
COc1cc(OC)c2ccc(=O)oc2c1CC(O)C(C)(C)O (centres undefined)	/	-0.4	/
C[C@@H]1CN([C@H](C)CO)C(=O)c2cccc(NC(=O)Nc3ccc(F)cc3)c2O[C@H]1CN(C)Cc1ccc(C(=O)Nc2ccccc2N)cc1	78*	-0.63	7
C[C@@H]1CN([C@@H](C)CO)C(=O)c2cccc(NC(=O)c3nc4ccccc4s3)c2O[C@@H]1CN(C)S(=O)(=O)c1ccc(F)cc1	35	-0.087	-11
C[C@H]1CN([C@@H](C)CO)C(=O)Cc2cc(NC(=O)Nc3cccc4ccccc34)ccc2O[C@@H]1CN(C)Cc1ccc(-c2ccccc2)cc1	58*	0.64	-7
C[C@@H]1CN([C@@H](C)CO)C(=O)Cc2cc(NC(=O)CCC(F)(F)F)ccc2O[C@@H]1CN(C)Cc1ccc(Oc2ccccc2)cc1	9	-0.038	-62
C[C@@H]1CCCCO[C@@H](CN(C)C(=O)CCCN(C)C)[C@@H](C)CN([C@H](C)CO)C(=O)c2cc(NS(C)(=O)=O)ccc2O1	/	9.7*	-8
CC1(C)NC(=S)N(c2ccccc2)N1	/	0.018	/
C[C@@H]1CCCCO[C@@H](CN(C)Cc2ccc3c(c2)OCO3)[C@@H](C)CN([C@H](C)CO)C(=O)c2cc(NC(=O)Nc3ccccc3)ccc2O1	54	-0.3	-32
C=CCn1c(-c2ccc(OC)cc2)c(C)sc1=Nc1ccc(C)cc1	/	0.0041	/
C[C@@H]1CCCCO[C@@H](CN(C)C(=O)C2CCCCC2)[C@@H](C)CN([C@H](C)CO)C(=O)c2cc(NC(=O)Nc3ccc(F)cc3)ccc2O1	2	0.21	-2
C[C@@H]1CN([C@H](C)CO)C(=O)c2cccc(NC(=O)CCCCCC(=O)Nc3ccccc3N)c2O[C@@H]1CN(C)CC1CC1	-19	-0.0057	-9
C[C@H](CO)N1C[C@H](C)[C@H](CN(C)Cc2ccc(C(F)(F)F)cc2)Oc2ccc(NC(=O)Nc3ccc(F)cc3)cc2C1=O	58*	-0.25	/
N=c1ncn(CC(O)CO)c2nc(Br)[nH]c12 (centres undefined)	/	-0.14	/
C[C@H]1CN([C@@H](C)CO)C(=O)c2cccc(NC(=O)Nc3ccc4c(c3)OCO4)c2O[C@@H]1CN(C)CC1CC1	4	0.1	-11
C[C@@H]1CN([C@@H](C)CO)C(=O)CCCn2nncc2CO[C@H]1CN(C)Cc1ccc(-c2ccccc2)cc1	22	-0.092	/
C[C@H](CO)N1C[C@H](C)[C@H](CN(C)Cc2ccc(-c3ccccc3)cc2)Oc2ccc(NC(=O)C3CCCCC3)cc2CC1=O	67*	-0.066	-41
CCN1C(=O)C(=Cc2c(O)n(CC)c(=O)n(CC)c2=O)C(=O)N(CC)C1=O	/	0.15	/
C[C@@H]1CN([C@H](C)CO)C(=O)Cc2cc(NC(=O)Cc3cn(C)c4ccccc34)ccc2O[C@H]1CN(C)CC1CCCCC1	60*	-0.072	-1
COc1ccc(CN(C)C[C@@H]2Oc3c(NC(=O)c4nc5ccccc5s4)cccc3C(=O)N([C@H](C)CO)C[C@H]2C)cc1	57*	-0.35	-18
